Results reported in publication PMC8929335 (Pharmacology Research & Perspectives, 2022).

What was measured:
[1] = NHP CSF-to-plasma Kp,uu experiment; type: in vivo, cynomolgus monkeys; details: cynomolgus, cynomolgus monkey, intravenous
Summary of the method: (§1)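 Cynomolgus monkeys (six total) received a three‐compound cassette in 10% captisol in sterile water as a 15 min IV infusion via saphenous or cephalic vein. Plasma (vena cava, K₂EDTA), lumbar CSF after euthanasia, and excised brain were taken from 2 animals per time point at about 17, 30 and 60 min after infusion start. Samples were quantified by LC‐MS/MS after protein precipitation, and Kp,uu was calculated from unbound concentrations.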

[2] = MDCK A-B passive permeability; type: in vitro ADME, canine; details: dog
Summary of the method: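 MDCKII cells seeded at 60 000 cells/cm² on 1 µm pore transwell inserts and used on day 4. Test compound at 1 µM in HBSS added to donor, with 0.1% BSA in receiver. Donor sampled at 0 min; donor and receiver sampled at 90 min, 37°C, analysed by LC‐MS/MS. Papp = (dQ/dt)/(A×C0). Monolayer integrity confirmed by lucifer yellow A‐B <2%; recovery >70%.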

MDR1 = MDR1 (Homo sapiens, UniProt P08183); assay: NIH MDR1-MDCKI transwell efflux assay; type: in vitro ADME
[3] = NHP brain-to-plasma Kp,uu experiment; type: in vivo, cynomolgus monkeys; details: cynomolgus, cynomolgus monkey, intravenous
Summary of the method: as §1

NHP brain tissue binding = type: in vitro ADME; details: monkey, brain homogenate
Summary of the method: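 Brain was homogenized in PBS at 1:3 (w:v) and dialysed against PBS in a rapid equilibrium dialysis device for 18 h at 37°C, 5% CO₂, shaking at 150 rpm. Samples were matrix‐matched, precipitated with acetonitrile containing internal standard, and analysed by LC‐MS/MS. fu = receiver/donor peak‐area ratio, corrected for dilution factor 4.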

[4] = target: T1, breast cancer resistance protein (BCRP) (Homo sapiens, UniProt Q9UNQ0); assay: BCRP transwell efflux ratio; type: in vitro ADME; details: B_A Papp (n = 3) / A_B Papp (n = 3)
T1 sequence (Q9UNQ0 1-655): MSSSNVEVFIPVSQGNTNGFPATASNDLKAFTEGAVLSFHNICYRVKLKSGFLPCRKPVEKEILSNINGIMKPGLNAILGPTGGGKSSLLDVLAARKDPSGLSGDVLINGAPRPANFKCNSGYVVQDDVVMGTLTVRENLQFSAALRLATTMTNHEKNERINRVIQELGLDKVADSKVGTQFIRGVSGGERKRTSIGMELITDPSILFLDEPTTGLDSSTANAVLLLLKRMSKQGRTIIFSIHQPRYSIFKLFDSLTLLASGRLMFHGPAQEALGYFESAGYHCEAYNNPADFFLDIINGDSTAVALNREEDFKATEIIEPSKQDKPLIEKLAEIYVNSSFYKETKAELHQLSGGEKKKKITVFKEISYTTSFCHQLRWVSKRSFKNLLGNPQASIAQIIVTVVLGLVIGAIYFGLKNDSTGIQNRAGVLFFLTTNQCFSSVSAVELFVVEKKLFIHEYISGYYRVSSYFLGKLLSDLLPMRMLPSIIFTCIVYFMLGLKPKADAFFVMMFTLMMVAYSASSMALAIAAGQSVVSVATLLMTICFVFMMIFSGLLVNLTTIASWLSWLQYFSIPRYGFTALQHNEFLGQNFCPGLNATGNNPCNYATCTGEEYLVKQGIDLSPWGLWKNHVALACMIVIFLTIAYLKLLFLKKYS

[5] = NHP brain-to-plasma and CSF-to-plasma Kp,uu time course experiment; type: in vivo, cynomolgus monkeys; details: IV infusion for 15 min
Summary of the method: as §1

Chain of MDR1 (P08183 whole entry): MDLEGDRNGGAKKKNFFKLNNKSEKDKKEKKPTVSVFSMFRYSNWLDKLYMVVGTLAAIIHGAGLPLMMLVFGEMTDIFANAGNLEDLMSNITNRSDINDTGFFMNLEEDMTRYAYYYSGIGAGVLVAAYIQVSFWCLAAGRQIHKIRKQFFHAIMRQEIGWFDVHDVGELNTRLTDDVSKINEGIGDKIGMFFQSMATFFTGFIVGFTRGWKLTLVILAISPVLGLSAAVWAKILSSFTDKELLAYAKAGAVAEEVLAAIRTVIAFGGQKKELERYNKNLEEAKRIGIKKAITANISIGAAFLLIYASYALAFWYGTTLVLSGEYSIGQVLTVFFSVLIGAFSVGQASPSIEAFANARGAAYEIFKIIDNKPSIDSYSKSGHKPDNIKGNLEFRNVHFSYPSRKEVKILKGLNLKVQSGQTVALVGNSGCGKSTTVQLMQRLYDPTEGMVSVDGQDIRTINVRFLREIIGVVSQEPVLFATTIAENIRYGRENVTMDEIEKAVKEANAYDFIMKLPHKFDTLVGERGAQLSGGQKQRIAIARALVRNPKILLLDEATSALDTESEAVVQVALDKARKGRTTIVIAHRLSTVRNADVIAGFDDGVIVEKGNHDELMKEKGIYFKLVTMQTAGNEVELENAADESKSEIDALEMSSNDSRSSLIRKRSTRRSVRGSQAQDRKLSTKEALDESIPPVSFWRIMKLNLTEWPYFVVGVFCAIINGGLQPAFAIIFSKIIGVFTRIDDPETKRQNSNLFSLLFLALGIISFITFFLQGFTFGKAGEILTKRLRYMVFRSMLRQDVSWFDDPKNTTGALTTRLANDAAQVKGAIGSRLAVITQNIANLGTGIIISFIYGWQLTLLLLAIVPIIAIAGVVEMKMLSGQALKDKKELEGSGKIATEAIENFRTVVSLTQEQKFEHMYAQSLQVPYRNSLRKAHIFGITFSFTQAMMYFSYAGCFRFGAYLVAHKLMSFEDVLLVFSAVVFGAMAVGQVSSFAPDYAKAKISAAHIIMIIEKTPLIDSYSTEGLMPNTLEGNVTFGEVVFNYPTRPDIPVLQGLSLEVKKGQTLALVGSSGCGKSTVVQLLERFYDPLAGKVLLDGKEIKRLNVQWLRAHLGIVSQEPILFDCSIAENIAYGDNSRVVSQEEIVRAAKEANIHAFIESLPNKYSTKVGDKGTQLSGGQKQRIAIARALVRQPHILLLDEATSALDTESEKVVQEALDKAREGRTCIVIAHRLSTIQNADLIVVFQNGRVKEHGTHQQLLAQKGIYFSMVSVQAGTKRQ

Kp uu at 1 h [1] | Papp A→B at 90 min, 1 µM [2] [×10⁻⁶ cm/s] | efflux ratio at 90 min, 1 µM (MDR1; human, MDCK-MDR1) | Kp uu [3] | fraction unbound at 18 h (NHP brain tissue binding) | BCRP ER [4] | Time for unbound brain concentration to reach equilibrium with unbound plasma concentration [5] [min] | Time for lumbar CSF to equilibrate with plasma ([5]; lumbar CSF) | ER in NIH MDR1 assay relative to current MDR1 assay (MDR1; NIH MDR1-MDCKI vs internal MDR1-MDCKII) | Structure (SMILES) | MDR1/BCRP substrate classification (MDR1; ER of 3 as cutoff to classify substrates)
1 | 32.8 ± 9 | 1 | 0.96 | ~1 | 0.9 | ≤ 15 | ~ 1 h | – | Cc1cc(=O)n(-c2ccccc2)n1C [Antipyrine] | no MDR1/BCRP efflux transporter interactions
– | – | – | – | – | – | – | – | more than 10 fold | C=C[C@H]1C[N@@]2CC[C@H]1C[C@@H]2[C@@H](O)c1ccnc2ccc(OC)cc12 [quinidine] | –
